Results as given in ChEMBL document CHEMBL3297714, “Gigantol, a bibenzyl from Dendrobium draconis, inhibits the migratory behavior of non-small cell lung cancer cells” (J Nat Prod, 2014).
The source made the active and inactive calls. The calls are words filed in the database; no cut-off is given here.

Columns and labels:
NCI-H460 [1] = experiment: Inhibition of human NCI-H460 cells migration at 20 uM after 24 hrs by Boyden chamber assay relative to control; type: functional
Procedure, shortened: (§1)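 For the Boyden chamber, H460 cells at 5 × 10^4/well were placed on the upper side of an 8 μm Transwell filter in RPMI with 0.1% FBS plus compound (0−20 μM) for 24 h, with 10% FBS below. Non-migrated cells were swabbed off, and underside cells were stained with 10 μg/mL Hoechst 33342 for 30 min and counted per field. n = 4.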

NCI-H460 [2] = experiment: Effect on unphosphorylated Akt level in human NCI-H460 cells at 0 to 20 uM for 24 hrs by Western blot analysis; type: functional, cell-based
Procedure, shortened: (§2)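 H460 cells were seeded at 5 × 10^5/well, left overnight, then exposed to 0−20 μM for 24 h. Lysis used Tris-HCl pH 7.5 buffer with Triton X-100, vanadate, NaF, PMSF and protease inhibitors, 40 min on ice. 60 μg protein per lane was run on 10% SDS-PAGE and blotted to nitrocellulose. Primary antibody overnight at 4 °C, then HRP secondary. Chemiluminescence, densitometry, β-actin loading control.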

NCI-H460 [3] = experiment: Decrease in Cav-1 expression in human NCI-H460 cells at 0 to 20 uM for 24 hrs by Western blot analysis; type: functional, cell-based; procedure, shortened: as §2
NCI-H460 [4] = experiment: Cytotoxicity against human NCI-H460 cells assessed as cell viability at 0 to 20 uM for 12 to 72 hrs by MTT assay; type: functional, cell-based
Procedure, shortened: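 MTT was added for 4 h at 37 °C, formazan was dissolved in DMSO and read at 570. Viability is given as % of untreated cells. Mean ± SD, n = 4.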

NCI-H460 [5] = experiment: Inhibition of human NCI-H460 cells migration overexpressing Cav-1 at 20 uM after 24 hrs by wound healing assay; type: functional, cell-based
Procedure, shortened: (§3)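 H460 cells were stably transfected (Lipofectamine 2000) with Cav-1 expression, Cav-1 shRNA or control plasmid, selected with antibiotic for 30 days and pooled, then passaged twice without G418. Confluent monolayers were scratched with a 1 mm tip and treated with 20 μM for 24 h. Wound-space change was expressed relative to untreated cells. n = 4.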

NCI-H292 = experiment: Inhibition of human NCI-H292 cells migration at 0 to 20 uM after 24 hrs by wound healing assay; type: functional, cell-based
Procedure, shortened: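 NCI-H292 cells in RPMI-1640 with 10% FBS were grown to a confluent monolayer and scratched with a 1 mm tip. They were incubated in serum-free RPMI with 0−20 μM for 24 h. The change in wound space was measured from photographs relative to untreated cells.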

NCI-H460 [6] = experiment: Cytotoxicity against human NCI-H460 cells assessed as cell viability at 100 uM for 24 hrs by MTT assay; type: functional; conditions: NCI-H460, 24 h, read-out: Activity
Procedure, shortened: (§4)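 MTT was given for 4 h at 37 °C, formazan was solubilized in DMSO and absorbance taken at 570. Viability is % of untreated control. IC50 came from four independent experiments. n = 4.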

NCI-H460 [7] = experiment: Induction of apoptosis in human NCI-H460 cells at 50 to 100 uM for 24 hrs by Hoechst-[…]/PI staining based fluorescence microscopic analysis; type: functional, cell-based
Procedure, shortened: (§5)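 They were stained with 10 μg/mL Hoechst 33342 plus 5 μg/mL propidium iodide for 30 min. Apoptotic (Hoechst-condensed) and necrotic (PI-positive) cells were scored by fluorescence microscopy as % versus untreated control.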

NCI-H460 [8] = experiment: Cytotoxicity against human NCI-H460 cells assessed as cell viability for 24 hrs by MTT assay; type: functional, cell-based; conditions: NCI-H460, 24 h; procedure, shortened: as §4
NCI-H460 [9] = experiment: Cytotoxicity against human NCI-H460 cells assessed as cell viability at 50 uM for 24 hrs by MTT assay; type: functional; conditions: NCI-H460, 24 h, read-out: Activity; procedure, shortened: as §4
NCI-H460 [10] = experiment: Induction of necrosis in human NCI-H460 cells at 50 to 100 uM for 24 hrs by Hoechst-[…]/PI staining based fluorescence microscopic analysis; type: functional, cell-based; procedure, shortened: as §5
NCI-H460 [11] = experiment: Decrease in Cdc42 expression in human NCI-H460 cells at 0 to 20 uM for 24 hrs by Western blot analysis; type: functional, cell-based; procedure, shortened: as §2
NCI-H460 [12] = experiment: Inhibition of human NCI-H460 cells invasion after 24 hrs by transwell assay; type: functional, cell-based
Procedure, shortened: (§6)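 Matrigel-coated Transwell inserts (8 μm pore) were seeded with H460 cells at 1.5 × 10^5/well in RPMI with 0.1% FBS plus compound (0−20 μM), with 10% FBS RPMI in the lower chamber, for 24 or 48 h. Cells that invaded the underside were stained with 10 μg/mL Hoechst 33342 for 30 min and counted per field by fluorescence microscopy. n = 4.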

NCI-H460 [13] = experiment: Inhibition of human NCI-H460 cells migration at 5 uM after 24 hrs by wound healing assay; type: functional; conditions: NCI-H460, 24 h
Procedure, shortened: (§7)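 H460 cells were seeded at 2.5 × 10^5/well and grown to a monolayer, then scratched with a 1 mm tip and washed with PBS. They were kept in serum-free RPMI with 0−20 μM for 24 h, or ± 20 μM for 24, 48 and 72 h. The wound was photographed, and migration was calculated as the change in wound space divided by that of control. Mean ± SD, n = 4.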

NCI-H460 [14] = experiment: Inhibition of human NCI-H460 cells migration transfected with Cav-1 shRNA at 20 uM after 24 hrs by wound healing assay; type: functional, cell-based; procedure, shortened: as §3
NCI-H460 [15] = experiment: Inhibition of human NCI-H460 cells migration at 5 uM after 24 hrs by Boyden chamber assay relative to control; type: functional; procedure, shortened: as §1
NCI-H460 [16] = experiment: Effect on Fak expression in human NCI-H460 cells at 0 to 20 uM for 24 hrs by Western blot analysis; type: functional, cell-based; procedure, shortened: as §2
NCI-H460 [17] = experiment: Cytotoxicity against human NCI-H460 cells assessed as cell viability at 500 uM for 24 hrs by MTT assay; type: functional; conditions: NCI-H460, 24 h, read-out: Activity; procedure, shortened: as §4
NCI-H460 [18] = experiment: Cytotoxicity against human NCI-H460 cells assessed as cell viability at < 20 uM for 24 hrs by MTT assay; type: functional, cell-based; procedure, shortened: as §4
NCI-H460 [19] = experiment: Inhibition of human NCI-H460 cells migration at 10 uM after 24 hrs by Boyden chamber assay relative to control; type: functional; procedure, shortened: as §1
NCI-H460 [20] = experiment: Inhibition of human NCI-H460 cells migration at 20 uM by wound healing assay; type: functional, cell-based; conditions: TDE = time-dependent effect; procedure, shortened: as §7
NCI-H460 [21] = experiment: Inhibition of human NCI-H460 cells migration after 24 to 72 hrs by wound healing assay; type: functional, cell-based; procedure, shortened: as §7
NCI-H460 [22] = experiment: Inhibition of human NCI-H460 cells migration at 20 uM after 24 hrs by wound healing assay; type: functional; conditions: NCI-H460, 24 h; procedure, shortened: as §7
NCI-H460 [23] = experiment: Inhibition of human NCI-H460 cells migration at 10 uM after 24 hrs by wound healing assay; type: functional; conditions: NCI-H460, 24 h; procedure, shortened: as §7
[24] = target: RAC-alpha serine/threonine-protein kinase (Homo sapiens) (UniProt P31749); experiment: Inhibition of Akt phosphorylation at Ser473 in human NCI-H460 cells at 0 to 20 uM for 24 hrs by Western blot analysis; type: cell-based; procedure, shortened: as §2
HaCaT = experiment: Cytotoxicity against human HaCaT cells assessed as cell migration at 0 to 20 uM after 24 hrs by wound healing assay; type: cell-based
Procedure, shortened: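 HaCat keratinocytes grown in DMEM with 10% FBS, 2 mM L-glutamine and penicillin/streptomycin. A confluent monolayer was scratched with a 1 mm tip, washed with PBS, and kept in serum-free medium with compound (0−20 μM) for 24 h. The wound was photographed, and the change in wound space was expressed relative to untreated cells.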

NCI-H460 [25] = experiment: Decrease in filopodia protrussions in human NCI-H460 cells at 10 to 20 uM for 24 hrs by phalloidin staining based fluorescence microscopic analysis; type: functional, cell-based
Procedure, shortened: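 H460 cells were seeded at 5 × 10^4/well and treated 24 h (0−20 μM). Cells were fixed in 4% paraformaldehyde, permeabilized with 0.1% Triton X-100 and blocked with 0.2% BSA, then stained with rhodamine-phalloidin (1:100, 15 min) or Hoechst 33342. Filopodia per cell were counted by fluorescence microscopy relative to untreated cells.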

[26] = target: Focal adhesion kinase 1 (Homo sapiens) (UniProt Q05397); experiment: Inhibition of Fak phosphorylation at Tyr397 in human NCI-H460 cells at 0 to 20 uM for 24 hrs by Western blot analysis; type: cell-based; procedure, shortened: as §2
NCI-H460 [27] = experiment: Inhibition of human NCI-H460 cells invasion at 0 to 20 uM by transwell assay; type: functional, cell-based; conditions: TDE = time-dependent effect; procedure, shortened: as §6

Sequence of Focal adhesion kinase 1 (Homo sapiens) (Q05397 2-1052 limits assumed): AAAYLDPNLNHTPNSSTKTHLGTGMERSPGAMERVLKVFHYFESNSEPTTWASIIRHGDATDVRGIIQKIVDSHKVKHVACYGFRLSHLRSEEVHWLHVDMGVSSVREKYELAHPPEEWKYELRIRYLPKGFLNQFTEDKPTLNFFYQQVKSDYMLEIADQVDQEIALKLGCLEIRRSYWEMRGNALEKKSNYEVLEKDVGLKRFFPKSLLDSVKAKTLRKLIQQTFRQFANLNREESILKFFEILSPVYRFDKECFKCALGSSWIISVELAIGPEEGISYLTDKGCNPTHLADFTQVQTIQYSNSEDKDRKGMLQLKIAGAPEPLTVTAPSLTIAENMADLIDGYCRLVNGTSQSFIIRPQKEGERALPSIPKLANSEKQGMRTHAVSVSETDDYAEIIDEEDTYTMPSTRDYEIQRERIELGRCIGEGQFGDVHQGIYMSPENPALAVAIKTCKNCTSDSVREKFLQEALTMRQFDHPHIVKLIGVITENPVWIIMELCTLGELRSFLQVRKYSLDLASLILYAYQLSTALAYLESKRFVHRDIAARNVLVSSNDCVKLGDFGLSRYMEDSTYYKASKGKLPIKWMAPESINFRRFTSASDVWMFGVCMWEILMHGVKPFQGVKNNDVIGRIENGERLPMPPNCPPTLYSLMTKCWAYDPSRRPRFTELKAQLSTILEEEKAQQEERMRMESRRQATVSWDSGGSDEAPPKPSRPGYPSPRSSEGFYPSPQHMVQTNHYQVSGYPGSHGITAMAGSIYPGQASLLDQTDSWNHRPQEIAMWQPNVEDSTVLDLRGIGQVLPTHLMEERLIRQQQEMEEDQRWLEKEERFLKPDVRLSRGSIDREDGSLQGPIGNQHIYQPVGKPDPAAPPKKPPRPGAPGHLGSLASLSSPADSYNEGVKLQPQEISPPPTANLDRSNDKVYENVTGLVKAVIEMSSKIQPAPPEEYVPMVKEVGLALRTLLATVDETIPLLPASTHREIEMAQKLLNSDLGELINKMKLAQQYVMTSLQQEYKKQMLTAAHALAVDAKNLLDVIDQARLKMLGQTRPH
Sequence of RAC-alpha serine/threonine-protein kinase (Homo sapiens) (P31749 whole entry): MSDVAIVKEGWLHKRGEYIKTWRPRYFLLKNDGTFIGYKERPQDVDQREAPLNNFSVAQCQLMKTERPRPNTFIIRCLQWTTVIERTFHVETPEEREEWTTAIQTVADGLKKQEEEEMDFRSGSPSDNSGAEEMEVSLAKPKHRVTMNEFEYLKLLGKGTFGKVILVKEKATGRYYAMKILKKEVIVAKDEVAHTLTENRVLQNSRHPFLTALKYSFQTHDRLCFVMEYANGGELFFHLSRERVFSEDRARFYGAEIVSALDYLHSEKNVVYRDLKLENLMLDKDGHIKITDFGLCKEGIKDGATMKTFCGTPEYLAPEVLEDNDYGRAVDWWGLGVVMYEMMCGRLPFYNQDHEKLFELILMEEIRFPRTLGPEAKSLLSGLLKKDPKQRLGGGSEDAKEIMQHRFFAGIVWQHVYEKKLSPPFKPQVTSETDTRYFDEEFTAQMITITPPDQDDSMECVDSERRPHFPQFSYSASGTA

Compound: COc1cc(O)cc(CCc2ccc(O)c(OC)c2)c1 [GIGANTOL]
- fold change (FC) (NCI-H460 [1]): 0.3
- Activity (NCI-H460 [2]): inactive
- inhibition (NCI-H460 [3]): Active
- Activity (NCI-H460 [4]): inactive
- inhibition (NCI-H460 [5]): Active
- inhibition (NCI-H292): Active
- viability at 100 µM (NCI-H460 [6]): 80%
- Activity (NCI-H460 [7]): Active
- IC50 (NCI-H460 [8]): 248 µM
- viability at 50 µM (NCI-H460 [9]): 83%
- Activity (NCI-H460 [10]): inactive
- inhibition (NCI-H460 [11]): Active
- inhibition (NCI-H460 [12]): Dose-dependent effect
- inhibition at 5 µM (NCI-H460 [13]): 30%
- inhibition (NCI-H460 [14]): Active
- fold change (FC) (NCI-H460 [15]): 0.7
- Activity (NCI-H460 [16]): inactive
- viability at 500 µM (NCI-H460 [17]): 20%
- Activity (NCI-H460 [18]): inactive
- fold change (FC) (NCI-H460 [19]): 0.4
- inhibition (NCI-H460 [20]): tde
- inhibition (NCI-H460 [21]): Dose-dependent effect
- inhibition at 20 µM (NCI-H460 [22]): 70%
- inhibition at 10 µM (NCI-H460 [23]): 50%
- inhibition [24]: Active
- Activity (HaCaT): Non-toxic
- inhibition (NCI-H460 [25]): Active
- Activity [26]: inactive
- inhibition (NCI-H460 [27]): tde
